Assay results from ChEMBL document CHEMBL1138746, “Indolebutylamines as selective 5-HT(1A) agonists” (J Med Chem, 2004).

Key:
[1] = Inhibition of hydroxytryptamine 2C receptor
[2] = molecular target: T1, Adrenergic receptor alpha-2 (Homo sapiens, UniProt P08913+P18825+P18089); assay: Inhibition of Alpha-2 adrenergic receptor; format: protein assay
T1 sequence (P08913 whole entry): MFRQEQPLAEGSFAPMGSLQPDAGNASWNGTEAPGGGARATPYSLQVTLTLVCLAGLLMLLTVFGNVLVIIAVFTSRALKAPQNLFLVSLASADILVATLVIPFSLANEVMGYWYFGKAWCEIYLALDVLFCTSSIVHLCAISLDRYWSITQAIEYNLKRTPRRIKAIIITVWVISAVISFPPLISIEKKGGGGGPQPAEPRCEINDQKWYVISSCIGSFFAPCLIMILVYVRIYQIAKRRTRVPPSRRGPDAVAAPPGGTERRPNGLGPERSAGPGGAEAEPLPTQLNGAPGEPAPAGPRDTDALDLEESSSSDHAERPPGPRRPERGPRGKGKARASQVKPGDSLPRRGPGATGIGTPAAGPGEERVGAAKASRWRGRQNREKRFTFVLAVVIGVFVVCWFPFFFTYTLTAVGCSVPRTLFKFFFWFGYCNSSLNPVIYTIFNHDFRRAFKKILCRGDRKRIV
T1 sequence (P18825 whole entry): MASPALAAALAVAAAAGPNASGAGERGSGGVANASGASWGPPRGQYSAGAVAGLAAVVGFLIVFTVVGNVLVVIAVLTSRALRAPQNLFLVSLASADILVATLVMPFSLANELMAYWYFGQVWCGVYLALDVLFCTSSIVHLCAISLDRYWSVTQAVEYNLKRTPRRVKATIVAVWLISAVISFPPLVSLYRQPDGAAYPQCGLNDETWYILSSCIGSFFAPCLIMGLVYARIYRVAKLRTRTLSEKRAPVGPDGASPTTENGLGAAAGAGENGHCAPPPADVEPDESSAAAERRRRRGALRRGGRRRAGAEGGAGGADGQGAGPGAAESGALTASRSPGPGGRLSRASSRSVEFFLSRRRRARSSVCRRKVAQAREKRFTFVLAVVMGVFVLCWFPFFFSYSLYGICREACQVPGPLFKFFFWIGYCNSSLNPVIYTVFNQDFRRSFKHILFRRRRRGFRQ
T1 sequence (P18089 whole entry): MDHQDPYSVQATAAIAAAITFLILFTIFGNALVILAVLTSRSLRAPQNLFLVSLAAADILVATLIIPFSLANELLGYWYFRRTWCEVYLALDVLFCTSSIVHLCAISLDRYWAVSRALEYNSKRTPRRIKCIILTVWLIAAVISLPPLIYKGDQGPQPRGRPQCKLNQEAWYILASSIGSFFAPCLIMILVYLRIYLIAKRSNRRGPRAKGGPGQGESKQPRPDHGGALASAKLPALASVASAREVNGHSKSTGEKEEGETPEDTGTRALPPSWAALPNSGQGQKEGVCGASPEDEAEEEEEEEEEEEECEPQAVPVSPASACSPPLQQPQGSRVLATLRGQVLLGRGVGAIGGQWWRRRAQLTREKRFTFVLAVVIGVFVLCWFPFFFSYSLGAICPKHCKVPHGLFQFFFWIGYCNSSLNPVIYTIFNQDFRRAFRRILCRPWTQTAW

[3] = Inhibition of 5-hydroxytryptamine 1D receptor
[4] = Inhibition of 5-hydroxytryptamine 2A receptor
D(2) dopamine receptor = D(2) dopamine receptor (Rattus norvegicus, UniProt P61169); assay: Displacement of [3H]spiperone from dopamine D2 receptor of rat striatal membranes; format: cell membranes, Membrane
D(2) dopamine receptor, sequence (P61169 whole entry): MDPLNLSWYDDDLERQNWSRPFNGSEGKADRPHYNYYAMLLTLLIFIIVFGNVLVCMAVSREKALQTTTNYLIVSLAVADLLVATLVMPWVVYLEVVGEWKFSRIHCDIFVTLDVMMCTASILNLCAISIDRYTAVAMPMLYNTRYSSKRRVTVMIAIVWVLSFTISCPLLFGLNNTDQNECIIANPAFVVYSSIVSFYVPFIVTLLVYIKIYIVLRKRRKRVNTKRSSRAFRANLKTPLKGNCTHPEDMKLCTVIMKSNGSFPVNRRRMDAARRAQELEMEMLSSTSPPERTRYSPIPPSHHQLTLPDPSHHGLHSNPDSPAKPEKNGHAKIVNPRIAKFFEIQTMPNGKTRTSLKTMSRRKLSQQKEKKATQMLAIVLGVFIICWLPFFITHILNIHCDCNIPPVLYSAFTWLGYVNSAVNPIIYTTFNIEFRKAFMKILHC
Method in brief: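 Rat striatal membranes (0.3–1.0 mg protein/mL) were incubated with 0.1 nM [3H]spiperone in Tris-HCl buffer (pH 7.1) containing 120 mmol/L NaCl, 5 mmol/L KCl, 1 mmol/L CaCl2, 1 mmol/L MgCl2 and 0.1% ascorbic acid, at 37 °C for 15 min. Bound ligand was separated by filtration with three ice-cold washes. Nonspecific binding was defined with 1 mmol/L (+)-butaclamol. IC50 (50% inhibition of binding) came from 5–10 concentrations, each in triplicate.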

[5] = molecular target: T2, Adrenergic receptor alpha-1 (Homo sapiens, UniProt P35348+P25100+P35368); assay: Inhibition of Alpha-1 adrenergic receptor; format: protein assay
T2 sequence (P35348 whole entry): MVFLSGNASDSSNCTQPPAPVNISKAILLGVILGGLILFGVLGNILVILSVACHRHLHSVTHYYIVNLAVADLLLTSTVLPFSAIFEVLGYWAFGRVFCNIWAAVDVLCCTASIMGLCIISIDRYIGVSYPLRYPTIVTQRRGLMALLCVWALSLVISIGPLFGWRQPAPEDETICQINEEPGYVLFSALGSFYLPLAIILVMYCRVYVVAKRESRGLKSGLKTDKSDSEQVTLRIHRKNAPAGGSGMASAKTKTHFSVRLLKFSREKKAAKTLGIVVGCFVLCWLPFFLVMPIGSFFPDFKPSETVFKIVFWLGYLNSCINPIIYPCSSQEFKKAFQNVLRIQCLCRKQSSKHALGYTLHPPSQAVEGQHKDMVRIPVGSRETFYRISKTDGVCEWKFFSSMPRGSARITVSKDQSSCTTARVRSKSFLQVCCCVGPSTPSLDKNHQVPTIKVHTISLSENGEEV
T2 sequence (P25100 whole entry): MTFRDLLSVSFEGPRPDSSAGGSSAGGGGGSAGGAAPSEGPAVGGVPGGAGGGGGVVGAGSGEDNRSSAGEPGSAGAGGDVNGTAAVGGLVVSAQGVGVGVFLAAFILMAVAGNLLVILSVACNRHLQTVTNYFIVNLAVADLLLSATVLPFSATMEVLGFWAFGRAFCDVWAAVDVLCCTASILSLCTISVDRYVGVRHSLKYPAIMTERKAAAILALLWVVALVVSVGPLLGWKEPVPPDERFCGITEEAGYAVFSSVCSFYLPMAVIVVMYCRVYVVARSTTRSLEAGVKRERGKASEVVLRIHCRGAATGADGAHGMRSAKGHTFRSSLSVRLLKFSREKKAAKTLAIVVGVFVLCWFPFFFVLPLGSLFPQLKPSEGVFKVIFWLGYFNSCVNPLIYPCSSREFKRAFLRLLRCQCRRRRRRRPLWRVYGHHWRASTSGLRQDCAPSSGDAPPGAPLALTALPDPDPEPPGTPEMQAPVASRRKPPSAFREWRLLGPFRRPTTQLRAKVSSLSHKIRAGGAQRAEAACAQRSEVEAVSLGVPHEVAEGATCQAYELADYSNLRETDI
T2 sequence (P35368 whole entry): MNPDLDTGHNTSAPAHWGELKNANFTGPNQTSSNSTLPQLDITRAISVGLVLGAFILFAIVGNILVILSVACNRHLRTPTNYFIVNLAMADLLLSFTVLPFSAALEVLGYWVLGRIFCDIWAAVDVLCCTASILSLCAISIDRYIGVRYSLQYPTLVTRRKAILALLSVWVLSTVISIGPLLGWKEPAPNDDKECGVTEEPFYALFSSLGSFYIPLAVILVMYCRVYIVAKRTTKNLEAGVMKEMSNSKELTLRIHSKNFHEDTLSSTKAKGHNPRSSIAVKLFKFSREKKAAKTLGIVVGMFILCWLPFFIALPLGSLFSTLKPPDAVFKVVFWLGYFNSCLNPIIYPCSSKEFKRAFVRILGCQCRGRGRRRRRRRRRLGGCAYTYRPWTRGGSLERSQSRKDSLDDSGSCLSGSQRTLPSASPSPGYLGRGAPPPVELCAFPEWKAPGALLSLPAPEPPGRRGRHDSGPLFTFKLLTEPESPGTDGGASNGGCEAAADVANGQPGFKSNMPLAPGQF

[6] = Inhibition of Histamine H1 receptor
[7] = molecular target: T3, 5-hydroxytryptamine receptor 1A (Rattus norvegicus, UniProt P19327); assay: Inhibition of 8-OH DPAT bindign to rat hydroxytryptamine 1A receptor in hippocampal membranes
T3 sequence (P19327 whole entry): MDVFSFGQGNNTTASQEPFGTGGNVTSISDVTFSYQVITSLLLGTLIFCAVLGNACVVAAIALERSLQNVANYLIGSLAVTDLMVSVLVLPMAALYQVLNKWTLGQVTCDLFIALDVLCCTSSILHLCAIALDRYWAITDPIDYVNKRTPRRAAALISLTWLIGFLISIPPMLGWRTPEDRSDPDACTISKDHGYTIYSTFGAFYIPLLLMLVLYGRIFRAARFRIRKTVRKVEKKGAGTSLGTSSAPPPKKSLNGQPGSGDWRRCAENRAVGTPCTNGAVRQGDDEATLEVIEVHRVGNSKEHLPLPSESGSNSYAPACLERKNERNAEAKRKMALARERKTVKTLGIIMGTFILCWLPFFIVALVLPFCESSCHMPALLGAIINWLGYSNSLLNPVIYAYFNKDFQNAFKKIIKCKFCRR

[8] = molecular target: 5-hydroxytryptamine receptor 1A (Homo sapiens) (UniProt P08908); assay: Effective dose against 5-hydroxytryptamine 1A receptor
5-hydroxytryptamine receptor 1A (Homo sapiens), sequence (P08908 whole entry, looked up): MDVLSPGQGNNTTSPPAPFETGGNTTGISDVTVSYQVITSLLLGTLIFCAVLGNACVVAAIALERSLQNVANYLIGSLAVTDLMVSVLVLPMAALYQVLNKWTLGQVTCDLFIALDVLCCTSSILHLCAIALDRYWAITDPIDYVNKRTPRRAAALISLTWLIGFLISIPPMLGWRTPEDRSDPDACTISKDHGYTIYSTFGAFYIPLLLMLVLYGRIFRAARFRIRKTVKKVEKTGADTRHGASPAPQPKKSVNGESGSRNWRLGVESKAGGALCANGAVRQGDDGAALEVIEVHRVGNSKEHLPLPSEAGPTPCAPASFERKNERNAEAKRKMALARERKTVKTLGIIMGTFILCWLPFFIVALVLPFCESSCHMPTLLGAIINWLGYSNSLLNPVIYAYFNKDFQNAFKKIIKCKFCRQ

[9] = molecular target: 5-hydroxytryptamine receptor 1A (Homo sapiens) (UniProt P08908); assay: Effective dose against 5-HT1a receptor
[10] = Inhibition of 5-hydroxytryptamine 2C receptor

SMILES	IC50 [1]	IC50 [2]	IC50 [3]	IC50 [4]	IC50 (D(2) dopamine receptor)	IC50 [5]	IC50 [6]	IC50 [7]	ED50 [8]	ED50 [9]	IC50 [10]
COc1ccc(N2CCN(CCCCc3c[nH]c4ccc(OC)cc34)CC2)cc1	4000 nM	7000 nM	> 10000 nM	750 nM	420 nM	1000 nM	41 nM	–	–	–	–
NC(=O)c1ccc2[nH]cc(CCCCN3CCN(c4ccc5c(c4)CCCO5)CC3)c2c1	–	–	–	–	100 nM	–	–	0.5 nM	0.07 nM	–	–
NC(=O)c1ccc(N2CCN(CCCCc3c[nH]c4ccc(C(N)=O)cc34)CC2)cc1	–	–	–	–	> 850 nM	–	–	–	–	4.7 nM	–
COc1ccc(N2CCN(CCCCc3c[nH]c4ccc(C(N)=O)cc34)CC2)cc1	–	2000 nM	–	220 nM	140 nM	700 nM	1000 nM	0.09 nM	–	–	–
NC(=O)c1ccc2[nH]cc(CCCCN3CCN(c4ccc5c(c4)OCO5)CC3)c2c1	–	900 nM	400 nM	240 nM	22 nM	100 nM	19 nM	0.4 nM	–	–	800 nM
